Test results reported in ChEMBL document CHEMBL4304771, “Design, synthesis and biological activity of N-(2-phenoxy)ethyl imidazo[1,2-a]pyridine-3-carboxamides as new antitubercular agents” (Eur J Med Chem, 2019).
≈ marks a conversion by molar mass, not a printed value.

Tests used:
[1] = tested on: Mycobacterium tuberculosis; test: Antitubercular activity against multidrug resistant Mycobacterium tuberculosis isolate 9160 assessed as parasite growth inhibition measured after 7 days incubation by microplate alamar blue assay; type: functional; conditions: isolate 9160, 168 h
Procedure, shortened: (§1)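 Strains grown to late log phase in 7H9 with 0.2% glycerol, 0.05% Tween 80 and 10% ADC. Cells washed, resuspended in PBS, filtered (8 µm) and frozen at -80 °C. Two-fold compound dilutions, 2 × 10⁵ CFU per well, 37 °C for 7 days. Tween 80 and Alamar blue then added for 16-24 h; fluorescence read at ex 530/em 590 nm. MIC = lowest concentration giving ≥90% fluorescence reduction versus mean of bacterium-only controls.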

[2] = tested on: Mycobacterium tuberculosis; test: Antitubercular activity against multidrug resistant Mycobacterium tuberculosis isolate 11168 assessed as parasite growth inhibition measured after 7 days incubation by microplate alamar blue assay; type: functional; conditions: isolate 11168, 168 h; procedure, shortened: as §1

Row | SMILES | MIC [1] [µg/mL] | MIC [2] [µg/mL]
1 | CCc1nc2ccc(Br)cn2c1C(=O)NCCOc1ccc(N2CCC(C(F)(F)F)CC2)cc1 | 0.13 (≈ 0.241 µM) | < 0.016
2 | CCc1nc2ccc(Cl)cn2c1C(=O)NCCOc1ccc(Br)cc1 | 0.311 (≈ 0.736 µM) | 0.063 (≈ 0.149 µM)
3 | COc1ccc(OCCNC(=O)c2c(C3CC3)nc3ccc(C)cn23)cc1 | 0.429 (≈ 1.17 µM) | < 0.016
4 | CCc1nc2ccc(Cl)cn2c1C(=O)NCCOc1ccc(Cl)cc1 | 1 (≈ 2.64 µM) | 0.25 (≈ 0.661 µM)
5 | COc1ccc2nc(C)c(C(=O)NCCOc3ccc(N4CCC(C(F)(F)F)CC4)cc3)n2c1 | 0.111 (≈ 0.233 µM) | < 0.016
6 | CCc1nc2ccc(Br)cn2c1C(=O)NCCOc1ccc(N2CC3CCCCC3C2)cc1 (stereo unspecified) | 0.032 (≈ 0.0626 µM) | < 0.016
7 | CCc1nc2ccc(Br)cn2c1C(=O)NCCOc1ccc(N2CCCCC2)cc1 | < 0.016 | < 0.016
8 | CCc1nc2ccc(C)cn2c1C(=O)NCCOc1ccc(OC)cc1 | 0.394 (≈ 1.11 µM) | < 0.016
9 | CCc1nc2ccc(Cl)cn2c1C(=O)NCCOc1ccc(N(C)C)cc1 | 0.225 (≈ 0.582 µM) | < 0.016
10 | CCc1nc2ccc(Cl)cn2c1C(=O)NCCOc1ccc(N2CCN(c3ccc(F)cc3)CC2)cc1 | 0.016 (≈ 0.0306 µM) | < 0.016
11 | COc1ccc2nc(C)c(C(=O)NCCOc3ccc(N4CC5CCCCC5C4)cc3)n2c1 (stereo unspecified) | < 0.016 | < 0.016
12 | CCc1nc2ccc(Br)cn2c1C(=O)NCCOc1ccc(Br)cc1 | 0.449 (≈ 0.961 µM) | 0.125 (≈ 0.268 µM)
13 | CCc1nc2ccc(C)cn2c1C(=O)NCCOc1ccc(N2CC3CCCCC3C2)cc1 (stereo unspecified) | 0.024 (≈ 0.0537 µM) | < 0.016
14 | COc1ccc2nc(C)c(C(=O)NCCOc3ccc(Br)cc3)n2c1 | 0.5 (≈ 1.24 µM) | 0.125 (≈ 0.309 µM)
15 | NNC(=O)c1ccncc1 [ISONIAZID] | > 40 | > 40
16 | O=c1nc(N2CCN(CC3CCCCC3)CC2)sc2c([N+](=O)[O-])cc(C(F)(F)F)cc12 [MACOZINONE] | 0.232 (≈ 0.508 µM) | 0.116 (≈ 0.254 µM)
17 | CO[C@H]1/C=C/O[C@@]2(C)Oc3c(C)c(O)c4c(O)c(c(/C=N/N5CCN(C)CC5)c(O)c4c3C2=O)NC(=O)/C(C)=C\C=C\[C@H](C)[C@H](O)[C@@H](C)[C@@H](O)[C@@H](C)[C@H](OC(C)=O)[C@@H]1C [RIFAMPIN] | 38.6 (≈ 47 µM) | 36.9 (≈ 44.8 µM)
18 | CCc1nc2ccc(Cl)cn2c1C(=O)NCc1ccc(N2CCC(c3ccc(OC(F)(F)F)cc3)CC2)cc1 [TELACEBEC] | 0.057 (≈ 0.102 µM) | < 0.016
